In ChEMBL document CHEMBL1150351, “Design, synthesis, and biological evaluation of new-generation taxoids” (J Med Chem, 2008):
pIC50: −log10 of the molar value. Active and inactive are the calls of the source. The calls are words filed in the database; no cut-off is given here.

Tests used:
[1] = Cytotoxicity against multidrug resistant Pgp expressing human LCC6 cells after 72 hrs by sulforhodamine B test; type: functional, cell-based; conditions: LCC-6, 72 h
[2] = Cytotoxicity against multidrug resistant Pgp expressing human NCI/ADR cells after 72 hrs by sulforhodamine B test; type: functional, cell-based; conditions: NCI/ADR-RES
C6 = assay: Resistance index, Ratio of IC50 for multidrug resistant Pgp expressing human LCC6 cells to IC50 for Pgp deficient human LCC6 cells; type: functional; parameters: reference not given here
MCF7 [3] = assay: Cytotoxicity against Pgp deficient human MCF7 cells after 72 hrs by sulforhodamine B test; type: functional, cell-based; conditions: MCF7, 72 h
MCF7 [4] = assay: Resistance index, Ratio of IC50 for multidrug resistant Pgp expressing human NCI/ADR cells to IC50 for Pgp deficient human MCF7 cells; type: functional; parameters: reference not given here
[5] = Cytotoxicity against Pgp deficient human LCC6 cells after 72 hrs by sulforhodamine B test; type: functional, cell-based; conditions: C6, 72 h
BXPC-3 = assay: Cytotoxicity against multidrug resistant human BxPC3 cells after 72 hrs by MTT assay; type: functional, cell-based; conditions: BXPC-3, 72 h
Procedure, shortened: (§1)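 Pancreatic lines were cultured per ATCC, seeded at 2.5 × 10^4 cells/well and allowed to adhere overnight. The medium was replaced with drug diluted from a 10 mM DMSO stock, or vehicle, for 72 h, in triplicate, with at least three independent trials. MTT at 0.5 mg/mL was added for 3 h, formazan was dissolved in acidified isopropanol, and A570 was read. IC50 came from sigmoid-Emax nonlinear regression.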

CFPAC-1 = assay: Cytotoxicity against multidrug resistant human CFPAC1 cells after 72 hrs by MTT assay; type: functional, cell-based; conditions: CFPAC-1, 72 h; procedure, shortened: as §1
PANC-1 = assay: Cytotoxicity against multidrug resistant human PANC1 cells after 72 hrs by MTT assay; type: functional, cell-based; conditions: PANC-1, 72 h; procedure, shortened: as §1
[6] = Cytotoxicity against paclitaxel resistant human 1A9PTX10 cells expressing class 1 beta-tubulin mutant after 72 hrs; type: functional, cell-based; conditions: 1A9/ptx-10, 72 h
[7] = Cytotoxicity against paclitaxel resistant human 1A9PTX22 cells expressing class 1 beta-tubulin mutant after 72 hrs; type: functional, cell-based; conditions: 1A9/ptx-22, 72 h
Bos taurus [8] = organism: Bos taurus; assay: Induction of calf brain tubulin polymerization at 10 uM in absence of GTP by spectrophotometric assay
A2780 = assay: Cytotoxicity against human A2780 cells after 72 hrs; type: functional, cell-based; conditions: A2780, 72 h
MIA PaCa-2 = assay: Cytotoxicity against multidrug resistant human MIAPaCa2 cells after 72 hrs by MTT assay; type: functional, cell-based; conditions: MIA PaCa-2, 72 h; procedure, shortened: as §1
Bos taurus [9] = organism: Bos taurus; assay: Induction of calf brain tubulin polymerization at 10 uM in after 5 mins in absence of GTP by spectrophotometric assay

| SMILES | pIC50 [1] | pIC50 [2] | Ratio IC50 (C6) | pIC50 (MCF7 [3]) | Ratio IC50 (MCF7 [4]) | pIC50 [5] | pIC50 (BXPC-3) | pIC50 (CFPAC-1) | pIC50 (PANC-1) | pIC50 [6] | pIC50 [7] | Activity (Bos taurus [8]) | pIC50 (A2780) | pIC50 (MIA PaCa-2) | Activity (Bos taurus [9]) |
| --- | --- | --- | --- | --- | --- | --- | --- | --- | --- | --- | --- | --- | --- | --- | --- |
| CCC(=O)O[C@H]1C(=O)[C@@]2(C)[C@H]([C@H](OC(=O)c3cccc(OC)c3)[C@]3(O)C[C@H](OC(=O)[C@H](O)[C@H](CC(C)C)NC(=O)C4CCCCC4)C(C)=C1C3(C)C)[C@]1(OC(C)=O)CO[C@@H]1C[C@@H]2O | 7.92 | 8.19 | 12 | 9.15 | 9.3 | 9.00 |  |  |  |  |  |  |  |  |  |
| COc1cccc(C(=O)O[C@H]2[C@@H]3[C@]4(OC(C)=O)CO[C@@H]4C[C@H](O)[C@@]3(C)C(=O)[C@H](OC(=O)OCc3ccccc3)C3=C(C)[C@@H](OC(=O)[C@H](O)[C@H](C=C(C)C)NC(=O)OC(C)(C)C)C[C@]2(O)C3(C)C)c1 | 8.74 | 8.82 | 1.5 | 9.70 | 7.5 | 8.92 |  |  |  |  |  |  |  |  |  |
| CCC(=O)O[C@H]1C(=O)[C@@]2(C)[C@H]([C@H](OC(=O)c3ccccc3)[C@]3(O)C[C@H](OC(=O)[C@H](O)[C@H](C=C(C)C)NC(=O)C4=CCCCC4)C(C)=C1C3(C)C)[C@]1(OC(C)=O)CO[C@@H]1C[C@@H]2O | 7.96 | 8.42 | 9.2 | 9.52 | 13 | 8.92 |  |  |  |  |  |  |  |  |  |
| CCC(=O)O[C@H]1C(=O)[C@@]2(C)[C@H]([C@H](OC(=O)c3ccccc3)[C@]3(O)C[C@H](OC(=O)[C@H](O)[C@H](CC(C)C)NC(=O)OC4CCCC4)C(C)=C1C3(C)C)[C@]1(OC(C)=O)CO[C@@H]1C[C@@H]2O | 7.85 | 8.06 | 5.4 | 8.89 | 6.8 | 8.59 |  |  |  |  |  |  |  |  |  |
| CCC(=O)O[C@H]1C(=O)[C@@]2(C)[C@H]([C@H](OC(=O)c3cccc(OC)c3)[C@]3(O)C[C@H](OC(=O)[C@H](O)[C@H](C=C(C)C)NC(=O)OC4CCCCC4)C(C)=C1C3(C)C)[C@]1(OC(C)=O)CO[C@@H]1C[C@@H]2O | 7.83 | 7.85 | 12 | 8.84 | 9.7 | 8.91 |  |  |  |  |  |  |  |  |  |
| CCC(=O)O[C@H]1C(=O)[C@@]2(C)[C@H]([C@H](OC(=O)c3ccccc3)[C@]3(O)C[C@H](OC(=O)[C@H](O)[C@H](CC(C)C)NC(=O)C4CCCCC4)C(C)=C1C3(C)C)[C@]1(OC(C)=O)CO[C@@H]1C[C@@H]2O | 7.49 | 7.72 | 5.5 | 8.82 | 13 | 8.24 |  |  |  |  |  |  |  |  |  |
| CCC(=O)O[C@H]1C(=O)[C@@]2(C)[C@H]([C@H](OC(=O)c3cccc(OC)c3)[C@]3(O)C[C@H](OC(=O)[C@H](O)[C@H](C=C(C)C)NC(=O)C4CC4)C(C)=C1C3(C)C)[C@]1(OC(C)=O)CO[C@@H]1C[C@@H]2O | 7.76 | 8.11 | 16 | 9.30 | 15.6 | 8.96 |  |  |  |  |  |  |  |  |  |
| CCC(=O)O[C@H]1C(=O)[C@@]2(C)[C@H]([C@H](OC(=O)c3cccc(OC)c3)[C@]3(O)C[C@H](OC(=O)[C@H](O)[C@H](C=C(C)C)NC(=O)C4CCCC4)C(C)=C1C3(C)C)[C@]1(OC(C)=O)CO[C@@H]1C[C@@H]2O | 7.96 | 8.02 | 10 | 9.52 | 32 | 8.96 |  |  |  |  |  |  |  |  |  |
| COc1cccc(C(=O)O[C@H]2[C@@H]3[C@]4(OC(C)=O)CO[C@@H]4C[C@H](O)[C@@]3(C)C(=O)[C@H](OC(=O)c3ccccc3OC)C3=C(C)[C@@H](OC(=O)[C@H](O)[C@H](C=C(C)C)NC(=O)OC(C)(C)C)C[C@]2(O)C3(C)C)c1 | 9.05 | 8.48 | 2.3 | 8.96 | 3 | 9.40 |  |  |  |  |  |  |  |  |  |
| CCC(=O)O[C@H]1C(=O)[C@@]2(C)[C@H]([C@H](OC(=O)c3ccccc3)[C@]3(O)C[C@H](OC(=O)[C@H](O)[C@H](C=C(C)C)NC(=O)C4=CCCC4)C(C)=C1C3(C)C)[C@]1(OC(C)=O)CO[C@@H]1C[C@@H]2O | 7.85 | 8.22 | 12 | 9.40 | 15 | 8.92 |  |  |  |  |  |  |  |  |  |
| CCC(=O)O[C@H]1C(=O)[C@@]2(C)[C@H]([C@H](OC(=O)c3cccc(OC)c3)[C@]3(O)C[C@H](OC(=O)[C@H](O)[C@H](C=C(C)C)NC(=O)OC(C)(C)C)C(C)=C1C3(C)C)[C@]1(OC(C)=O)CO[C@@H]1C[C@@H]2O |  | 9.48 |  | 9.44 |  | 9.00 | 8.52 | 9.05 | 7.65 | 8.44 | 8.41 | Active | 9.12 | 9.17 | > 90% |
| CCC(=O)O[C@H]1C(=O)[C@@]2(C)[C@H]([C@H](OC(=O)c3cccc(OC)c3)[C@]3(O)C[C@H](OC(=O)[C@H](O)[C@H](CC(C)C)NC(=O)OC4CCCC4)C(C)=C1C3(C)C)[C@]1(OC(C)=O)CO[C@@H]1C[C@@H]2O | 8.59 | 8.93 | 3.4 | 9.77 | 6.9 | 9.12 |  |  |  |  |  |  |  |  |  |
| CCC(=O)O[C@H]1C(=O)[C@@]2(C)[C@H]([C@H](OC(=O)c3ccccc3)[C@]3(O)C[C@H](OC(=O)[C@H](O)[C@H](C=C(C)C)NC(=O)C4CCC4)C(C)=C1C3(C)C)[C@]1(OC(C)=O)CO[C@@H]1C[C@@H]2O | 7.47 | 7.39 | 26 | 8.92 | 34 | 8.89 |  |  |  |  |  |  |  |  |  |
| CCC(=O)O[C@H]1C(=O)[C@@]2(C)[C@H]([C@H](OC(=O)c3ccccc3)[C@]3(O)C[C@H](OC(=O)[C@H](O)[C@H](C=C(C)C)NC(=O)C4CCCCC4)C(C)=C1C3(C)C)[C@]1(OC(C)=O)CO[C@@H]1C[C@@H]2O | 7.89 | 7.74 | 10 | 9.00 | 18 | 8.89 |  |  |  |  |  |  |  |  |  |
| COc1ccc(CC(=O)O[C@H]2C(=O)[C@@]3(C)[C@H]([C@H](OC(=O)c4cccc(OC)c4)[C@]4(O)C[C@H](OC(=O)[C@H](O)[C@H](C=C(C)C)NC(=O)OC(C)(C)C)C(C)=C2C4(C)C)[C@]2(OC(C)=O)CO[C@@H]2C[C@@H]3O)cc1 | 9.40 | 8.74 | 1 | 9.22 | 3 | 9.40 |  |  |  |  |  |  |  |  |  |
| CCC(=O)O[C@H]1C(=O)[C@@]2(C)[C@H]([C@H](OC(=O)c3ccccc3)[C@]3(O)C[C@H](OC(=O)[C@H](O)[C@H](C=C(C)C)NC(=O)OC4CCCCC4)C(C)=C1C3(C)C)[C@]1(OC(C)=O)CO[C@@H]1C[C@@H]2O | 7.82 | 8.05 | 13 | 8.85 | 6.4 | 8.92 |  |  |  |  |  |  |  |  |  |
| CCC(=O)O[C@H]1C(=O)[C@@]2(C)[C@H]([C@H](OC(=O)c3ccccc3)[C@]3(O)C[C@H](OC(=O)[C@H](O)[C@H](C=C(C)C)NC(=O)C4CCCC4)C(C)=C1C3(C)C)[C@]1(OC(C)=O)CO[C@@H]1C[C@@H]2O | 7.72 | 7.66 | 17 | 8.96 | 20 | 8.96 |  |  |  |  |  |  |  |  |  |
| CCC(=O)O[C@H]1C(=O)[C@@]2(C)[C@H]([C@H](OC(=O)c3ccccc3)[C@]3(O)C[C@H](OC(=O)[C@H](O)[C@H](CC(C)C)NC(=O)OC4CCCCC4)C(C)=C1C3(C)C)[C@]1(OC(C)=O)CO[C@@H]1C[C@@H]2O | 7.74 | 7.85 | 3.8 | 8.85 | 10 | 8.32 |  |  |  |  |  |  |  |  |  |
| CCC(=O)O[C@H]1C(=O)[C@@]2(C)[C@H]([C@H](OC(=O)c3cccc(OC)c3)[C@]3(O)C[C@H](OC(=O)[C@H](O)[C@H](C=C(C)C)NC(=O)C4CCC4)C(C)=C1C3(C)C)[C@]1(OC(C)=O)CO[C@@H]1C[C@@H]2O | 7.82 | 8.06 | 9.4 | 9.10 | 11 | 8.80 |  |  |  |  |  |  |  |  |  |
| CCC(=O)O[C@H]1C(=O)[C@@]2(C)[C@H]([C@H](OC(=O)c3cccc(OC)c3)[C@]3(O)C[C@H](OC(=O)[C@H](O)[C@H](CC(C)C)NC(=O)C4CC4)C(C)=C1C3(C)C)[C@]1(OC(C)=O)CO[C@@H]1C[C@@H]2O | 7.89 | 7.93 | 22 | 9.40 | 30 | 9.22 |  |  |  |  |  |  |  |  |  |
| CCC(=O)O[C@H]1C(=O)[C@@]2(C)[C@H]([C@H](OC(=O)c3ccccc3)[C@]3(O)C[C@H](OC(=O)[C@H](O)[C@H](CC(C)C)NC(=O)C4CCCC4)C(C)=C1C3(C)C)[C@]1(OC(C)=O)CO[C@@H]1C[C@@H]2O | 7.19 | 7.54 | 10 | 8.64 | 12 | 8.20 |  |  |  |  |  |  |  |  |  |
